# A number with no mark means an inactive call.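 Rule for the calls: active = cytochrome c release activity at 50 µM, scaled between control wells and rounded, of 10% or more; inactive = the rest.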
# Test: mitochondrial cyt c release, wild-type CHL-1 – biochemical, cytochrome c ELISA, dry powder, counter-screen for A1 inhibitor project (AID 504407)
# Details: CHL-1 isolated mitochondria, at 50 µM, hits give high values
# Outline: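 test system = CHL-1 wild-type mitochondria | medium = AT buffer, 80 mM KCl | timing = 30 min compound treatment, 30 °C | detection = ELISA absorbance at 450 nm, 540 nm corrected | measure = released cytochrome c in supernatant | controls = DMSO negative, tBid positive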
compound,measurement,value
Cn1c(=O)c([N+](=O)[O-])c(Cl)c2ccccc21,cytochrome c release activity,0.1%
